According to article PMC6525014 (Journal of labelled compounds & radiopharmaceuticals, 2019):

Key:
[1] = Metabolic stability in pooled human liver microsomes; type: in vitro ADME; details: for half-life at 1 μM: human, pooled human liver microsomes, pH 7.4
Outline: (§1)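 Pooled liver microsomes (CD-1 mouse, SD rat or human) at 0.5 mg/mL, with 1 μM test compound, 1.7 mM β-NADPH and 3.3 mM MgCl2 in 0.1 M phosphate pH 7.4, 37°C, DMSO <0.1% final. Samples at 0, 5, 10, 15, 30, 45, 60 min were quenched in cold acetonitrile with internal standard. Parent remaining measured by negative-ion MRM LC–MS/MS. t1/2 from ln(remaining) versus time. Controls: no-NADPH, verapamil.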

[2] = Metabolic stability in pooled SD rat liver microsomes; type: in vitro ADME; details: for half-life at 1 μM: SD, rat, pooled rat liver microsomes, pH 7.4
Outline: as §1

[3] = Metabolic stability in pooled CD-1 mouse liver microsomes; type: in vitro ADME; details: for half-life at 1 μM: CD-1, mouse, pooled mouse liver microsomes, pH 7.4
Outline: as §1

obese mice = details: earlier work of the authors; cited from earlier work

For `[2H]CC([2H])(C)c1ccc2oc3nc(N)c(C(=O)O)cc3c(=O)c2c1` (stereo not shown) [Compound 5, 2-Amino-5-oxo-7-(propan-2-yl-1,2-d2)-5H-chromeno[2,3-b]pyridine-3-carboxylic acid], which half-life at 1 μM [1] is on record?
Its half-life at 1 μM is over 1 h.

What about the half-life at 1 μM [2] of the same compound?
The half-life at 1 μM was over 1 h.

What about the “stability relative to amlexanox” value ([2]; rat liver microsomes) of the same compound?
The value was “more stable than amlexanox (1)”.

And the half-life at 1 μM [3]?
The half-life at 1 μM was over 1 h.

With `CC(C)c1ccc2oc3nc(N)c(C(=O)O)cc3c(=O)c2c1` [Compound 1, amlexanox] as the compound, how does the “more unmetabolized amlexanox remaining compared to d2-amlexanox” value ([1]; human liver microsomes, after 60 min) read?
The value was “about 8%”.

And the half-life at 1 μM [1]?
Its half-life at 1 μM is over 1 h.

And the half-life at 1 μM [2]?
Its half-life at 1 μM is over 1 h.

What about the “effects in obese mice” value (obese mice) of the same compound?
Its value is “weight loss in obese mice, improved insulin sensitivity, and reduced hepatic steatosis and inflammation”.

What about the half-life at 1 μM [3] of the same compound?
The half-life at 1 μM was over 1 h.

And the “more unmetabolized amlexanox remaining compared to d2-amlexanox” value ([3]; mice liver microsomes, after 60 min)?
Its value is “about 8%”.
